Measurements published in ChEMBL document CHEMBL5120823, “Feature-Based Molecular Networking Discovery of Bromopyrrole Alkaloids from the Marine Sponge Agelas dispar” (J Nat Prod, 2022).
≈ marks a conversion by molar mass, not a printed value.

Columns and labels:
Staphylococcus aureus [1] = test: Antibacterial activity against oxacillin-resistant Staphylococcus aureus ATCC 33591 incubated for 24 hrs by broth microdilution method; type: functional
Procedure, shortened: (§1)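 CLSI-based broth microdilution. Pure bacterial suspensions adjusted to 0.5 McFarland (about (1−2) × 10^8 CFU/mL), then diluted to a final inoculum of about 5 × 10^5 CFU/mL (5 × 10^4 CFU/well). Compounds were tested in 2-fold dilutions from 100 to 0.78 μM. Plates incubated 24 h at 35 °C. MIC was the lowest concentration with complete growth inhibition by unaided eye, reported in μM.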

Enterococcus faecalis [2] = test: Antibacterial activity against Enterococcus faecalis ATCC 29212 incubated for 24 hrs by broth microdilution method; type: functional
Procedure, shortened: (§2)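 CLSI-based broth microdilution. Pure bacterial suspensions were set to 0.5 McFarland (about (1−2) × 10^8 CFU/mL) and diluted to a final inoculum of about 5 × 10^5 CFU/mL. Compounds were tested in 2-fold dilutions from 100 to 0.78 μM and incubated at 35 °C for 24 h. MIC was read as the lowest concentration with no growth visible to the unaided eye.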

Klebsiella pneumoniae [3] = test: Antibacterial activity against carbapenem-resistant Klebsiella pneumoniae id-146/19 incubated for 24 hrs by broth microdilution method; type: functional; procedure, shortened: as §1
Klebsiella pneumoniae [4] = test: Antibacterial activity against Klebsiella pneumoniae ATCC 700603 incubated for 24 hrs by broth microdilution method; type: functional; procedure, shortened: as §2
Pseudomonas aeruginosa [5] = test: Antibacterial activity against Pseudomonas aeruginosa ATCC 27853 incubated for 24 hrs by broth microdilution method; type: functional; procedure, shortened: as §2
Escherichia coli [6] = test: Antibacterial activity against Escherichia coli ATCC 25922 incubated for 24 hrs by broth microdilution method; type: functional; procedure, shortened: as §2
Escherichia coli [7] = test: Antibacterial activity against ESBL-producing Escherichia coli ATCC 35218 incubated for 24 hrs by broth microdilution method; type: functional; procedure, shortened: as §2
Pseudomonas aeruginosa [8] = test: Antibacterial activity against carbapenem-resistant Pseudomonas aeruginosa S-6065/06 incubated for 24 hrs by broth microdilution method; type: functional; procedure, shortened: as §1
[9] = Hemolytic activity against BALB/c mouse erythrocyte at 100 uM measured after 2 hrs relative to control; type: toxicity, cell-based; settings: erythrocytes, read-out: Activity
Procedure, shortened: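 BALB/c mouse erythrocytes, as a 3% suspension in 1× PBS, were exposed to compound at 100 to 6.25 μM for 2 h at 24 °C. Hemolysis was read as supernatant optical density at 570 nm. Distilled water gave maximum hemolysis, and untreated erythrocytes served as the negative control.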

OVCAR3 (Homo sapiens) = test: Cytotoxicity against human OVCAR3 cells assessed as inhibition of cell viability at 50 uM incubated for 72 hrs by MTT assay relative to control
Enterococcus faecalis [10] = test: Antibacterial activity against vancomycin resistant Enterococcus faecalis ATCC 51299 incubated for 24 hrs by broth microdilution method; type: functional; procedure, shortened: as §1
Acinetobacter baumannii [11] = test: Antibacterial activity against carbapenem-resistant Acinetobacter baumannii id-261/16 incubated for 24 hrs by broth microdilution method; type: functional; procedure, shortened: as §1
Staphylococcus aureus [12] = test: Antibacterial activity against Staphylococcus aureus ATCC 25923 incubated for 24 hrs by broth microdilution method; type: functional; procedure, shortened: as §1
Acinetobacter baumannii [13] = test: Antibacterial activity against Acinetobacter baumannii ATCC 19606 incubated for 24 hrs by broth microdilution method; type: functional; procedure, shortened: as §2

Compound | MIC (Staphylococcus aureus [1]) [µM] | MIC (Enterococcus faecalis [2]) [µM] | MIC (Klebsiella pneumoniae [3]) [µM] | MIC (Klebsiella pneumoniae [4]) [µM] | MIC (Pseudomonas aeruginosa [5]) [µM] | MIC (Escherichia coli [6]) [µM] | MIC (Escherichia coli [7]) [µM] | MIC (Pseudomonas aeruginosa [8]) [µM] | hemolysis at 2 h, 100 µM [9] [%] | Activity (OVCAR3 (Homo sapiens)) [%] | MIC (Enterococcus faecalis [10]) [µM] | MIC (Acinetobacter baumannii [11]) [µM] | MIC (Staphylococcus aureus [12]) [µM] | MIC (Acinetobacter baumannii [13]) [µM]
Nc1nc([C@@H]2c3[nH]c(N)nc3C[C@H](CNC(=O)c3cc(Br)c[nH]3)[C@H]2CNC(=O)c2cc(Br)c[nH]2)c[nH]1 | > 100 | > 100 | > 100 | > 100 | 50 (≈ 31 µg/mL) | 100 (≈ 62 µg/mL) | 100 (≈ 62 µg/mL) | > 100 | 2.3 | 50 | > 100 | > 100 | > 100 | > 100
Nc1nc([C@@H]2c3nc(N)[nH]c3C[C@H](CNC(=O)c3cc(Br)c(Br)[nH]3)[C@H]2CNC(=O)c2cc(Br)c(Br)[nH]2)c[nH]1 | 6.2 (≈ 4.82 µg/mL) | 6.2 (≈ 4.82 µg/mL) | 25 (≈ 19.5 µg/mL) | 12.5 (≈ 9.73 µg/mL) | 25 (≈ 19.5 µg/mL) | 12.5 (≈ 9.73 µg/mL) | 12.5 (≈ 9.73 µg/mL) | 25 (≈ 19.5 µg/mL) | 0.7 |  | 6.2 (≈ 4.82 µg/mL) | 100 (≈ 77.8 µg/mL) | 6.2 (≈ 4.82 µg/mL) | 100 (≈ 77.8 µg/mL)
Nc1nc([C@@H]2c3[nH]c(N)nc3C[C@H](CNC(=O)c3cc(Br)c[nH]3)[C@H]2CNC(=O)c2cc(Br)c(Br)[nH]2)c[nH]1 [BROMOAGELIFERIN] | 12.5 (≈ 8.74 µg/mL) | > 100 | > 100 | > 100 | 12.5 (≈ 8.74 µg/mL) | 12.5 (≈ 8.74 µg/mL) | 25 (≈ 17.5 µg/mL) | 50 (≈ 35 µg/mL) | 1.5 |  | > 100 | 100 (≈ 69.9 µg/mL) | 12.5 (≈ 8.74 µg/mL) | > 100
